Experimental data from ChEMBL document CHEMBL3286366, “Identification of malic enzyme mutants depending on 1,2,3-triazole moiety-containing nicotinamide adenine dinucleotide analogs” (Bioorg Med Chem Lett, 2014).
Values belong to the molecule of their own block, whether it stands above or below them.

Columns and labels:
[1] = tested on: Escherichia coli K-12; test: Ratio of Kcat to Km for purified recombinant Escherichia coli K-12 malic enzyme L310K/L404S mutant at 0.2 mM by Lineweaver-Burk plot method in presence of L-malate MnCl2
[2] = tested on: Escherichia coli K-12; test: Activity of purified recombinant Escherichia coli K-12 malic enzyme L310K/L404S mutant at 0.2 mM by Lineweaver-Burk plot method in presence of L-malate MnCl2
[3] = tested on: Escherichia coli K-12; test: Activity of purified recombinant Escherichia coli K-12 malic enzyme L310K/L404S mutant at 0.2 mM by UV-vis spectrophotometry in presence of L-malate MnCl2
How it was run: (§1)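 Screening of malic enzyme mutants with 1,2,3-triazole-containing NAD analogs as cofactor. Each analog was present at 0.2 mM, and the read-out was specific activity.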

[4] = tested on: Escherichia coli K-12; test: Activity of purified recombinant Escherichia coli K-12 malic enzyme L310K/Q401R mutant at 0.2 mM by UV-vis spectrophotometry in presence of L-malate MnCl2; how it was run: as §1
[5] = tested on: Escherichia coli K-12; test: Activity of purified recombinant Escherichia coli K-12 malic enzyme L310R/Q401N mutant at 0.2 mM by UV-vis spectrophotometry in presence of L-malate MnCl2; how it was run: as §1
[6] = tested on: Escherichia coli K-12; test: Activity of purified recombinant Escherichia coli K-12 malic enzyme L310R/Q401V mutant at 0.2 mM by UV-vis spectrophotometry in presence of L-malate MnCl2; how it was run: as §1
[7] = tested on: Escherichia coli K-12; test: Activity of purified recombinant Escherichia coli K-12 malic enzyme L310R/L404N mutant at 0.2 mM by UV-vis spectrophotometry in presence of L-malate MnCl2; how it was run: as §1
[8] = tested on: Escherichia coli K-12; test: Activity of purified recombinant Escherichia coli K-12 malic enzyme L310R/L404C mutant at 0.2 mM by UV-vis spectrophotometry in presence of L-malate MnCl2; how it was run: as §1
[9] = tested on: Escherichia coli K-12; test: Activity of purified recombinant Escherichia coli K-12 malic enzyme L310R/Q401I mutant at 0.2 mM by UV-vis spectrophotometry in presence of L-malate MnCl2; how it was run: as §1
[10] = tested on: Escherichia coli K-12; test: Activity of purified recombinant Escherichia coli K-12 malic enzyme L310R/Q401S mutant at 0.2 mM by UV-vis spectrophotometry in presence of L-malate MnCl2; how it was run: as §1
[11] = compound: NC(=O)c1ccc[n+]([C@@H]2O[C@H](COP(=O)([O-])OP(=O)(O)OC[C@@H]3O[C@H](n4cc(-c5cccc6ccccc56)nn4)[C@@H](O)[C@H]3O)[C@@H](O)[C@H]2O)c1; test: (§2) Ratio of Kcat to Km for purified recombinant Escherichia coli K-12 malic enzyme at 0.2 mM by Lineweaver-Burk plot method in presence of L-malate MnCl2
[12] = compound: Cc1ccccc1-c1cn([C@H]2O[C@@H](COP(=O)(O)OP(=O)([O-])OC[C@H]3O[C@@H]([n+]4cccc(C(N)=O)c4)[C@H](O)[C@@H]3O)[C@H](O)[C@@H]2O)nn1; test: as §2
[13] = compound: NC(=O)c1ccc[n+]([C@@H]2O[C@H](COP(=O)([O-])OP(=O)(O)OC[C@@H]3O[C@H](n4cnc5c(N)ncnc54)[C@@H](O)[C@H]3O)[C@@H](O)[C@H]2O)c1; test: as §2
[14] = compound: NC(=O)c1ccc[n+]([C@@H]2O[C@H](COP(=O)([O-])OP(=O)(O)OC[C@@H]3O[C@H](n4cc(-c5ccccc5)nn4)[C@@H](O)[C@H]3O)[C@@H](O)[C@H]2O)c1; test: as §2
[15] = compound: NC(=O)c1ccc[n+]([C@@H]2O[C@H](COP(=O)([O-])OP(=O)(O)OC[C@@H]3O[C@H](n4cc(-c5cccc6ccccc56)nn4)[C@@H](O)[C@H]3O)[C@@H](O)[C@H]2O)c1; test: (§3) Activity of purified recombinant Escherichia coli K-12 malic enzyme at 0.2 mM by Lineweaver-Burk plot method in presence of L-malate MnCl2
[16] = compound: Cc1ccccc1-c1cn([C@H]2O[C@@H](COP(=O)(O)OP(=O)([O-])OC[C@H]3O[C@@H]([n+]4cccc(C(N)=O)c4)[C@H](O)[C@@H]3O)[C@H](O)[C@@H]2O)nn1; test: as §3
[17] = compound: NC(=O)c1ccc[n+]([C@@H]2O[C@H](COP(=O)([O-])OP(=O)(O)OC[C@@H]3O[C@H](n4cnc5c(N)ncnc54)[C@@H](O)[C@H]3O)[C@@H](O)[C@H]2O)c1; test: as §3
[18] = compound: NC(=O)c1ccc[n+]([C@@H]2O[C@H](COP(=O)([O-])OP(=O)(O)OC[C@@H]3O[C@H](n4cc(-c5ccccc5)nn4)[C@@H](O)[C@H]3O)[C@@H](O)[C@H]2O)c1; test: as §3

kcat/Km [1]: 78800 M⁻¹ s⁻¹
Km [2]: 1100 µM
kcat [2]: 86.7 s⁻¹
Molecule: Cc1ccccc1-c1cn([C@H]2O[C@@H](COP(=O)(O)OP(=O)([O-])OC[C@H]3O[C@@H]([n+]4cccc(C(N)=O)c4)[C@H](O)[C@@H]3O)[C@H](O)[C@@H]2O)nn1

kcat/Km [1]: 8200 M⁻¹ s⁻¹
Km [2]: 4100 µM
kcat [2]: 33.7 s⁻¹
Molecule: NC(=O)c1ccc[n+]([C@@H]2O[C@H](COP(=O)([O-])OP(=O)(O)OC[C@@H]3O[C@H](n4cnc5c(N)ncnc54)[C@@H](O)[C@H]3O)[C@@H](O)[C@H]2O)c1

kcat/Km [1]: 6700 M⁻¹ s⁻¹
Km [2]: 2500 µM
kcat [2]: 16.4 s⁻¹
Molecule: NC(=O)c1ccc[n+]([C@@H]2O[C@H](COP(=O)([O-])OP(=O)(O)OC[C@@H]3O[C@H](n4cc(-c5ccccc5)nn4)[C@@H](O)[C@H]3O)[C@@H](O)[C@H]2O)c1

Activity [5]: 0.32 U/mg
Activity [3]: 10.5 U/mg
Activity [6]: 0.53 U/mg
Activity [4]: 2.3 U/mg
Activity [7]: 0.47 U/mg
Activity [8]: 0.36 U/mg
kcat/Km [1]: 68600 M⁻¹ s⁻¹
Km [2]: 1000 µM
kcat [2]: 68.6 s⁻¹
Molecule: NC(=O)c1ccc[n+]([C@@H]2O[C@H](COP(=O)([O-])OP(=O)(O)OC[C@@H]3O[C@H](n4cc(-c5cccc6ccccc56)nn4)[C@@H](O)[C@H]3O)[C@@H](O)[C@H]2O)c1

The remaining lines, values behind:

Molecule: NC(=O)c1ccc[n+]([C@@H]2O[C@H](COP(=O)([O-])OP(=O)(O)OC[C@@H]3O[C@H](n4cc(C(=O)O)nn4)[C@@H](O)[C@H]3O)[C@@H](O)[C@H]2O)c1
Activity [3]: 0.17 U/mg
Activity [4]: 2.1 U/mg

Molecule: COc1ccc(-c2cn([C@H]3O[C@@H](COP(=O)(O)OP(=O)([O-])OC[C@H]4O[C@@H]([n+]5cccc(C(N)=O)c5)[C@H](O)[C@@H]4O)[C@H](O)[C@@H]3O)nn2)cc1
Activity [5]: 0.43 U/mg
Activity [9]: 0.98 U/mg
Activity [3]: 1.6 U/mg
Activity [10]: 0.43 U/mg
Activity [4]: 4.3 U/mg
Activity [7]: 0.51 U/mg
Activity [8]: 0.51 U/mg

B1: NAD-dependent malic enzyme (Escherichia coli (strain K12)), P26616 (protein)
chain: MEPKTKKQRSLYIPYAGPVLLEFPLLNKGSAFSMEERRNFNLLGLLPEVVETIEEQAERAWIQYQGFKTEIDKHIYLRNIQDTNETLFYRLVNNHLDEMMPVIYTPTVGAACERFSEIYRRSRGVFISYQNRHNMDDILQNVPNHNIKVIVVTDGERILGLGDQGIGGMGIPIGKLSLYTACGGISPAYTLPVVLDVGTNNQQLLNDPLYMGWRNPRITDDEYYEFVDEFIQAVKQRWPDVLLQFEDFAQKNAMPLLNRYRNEICSFNDDIQGTAAVTVGTLIAASRAAGGQLSEKKIVFLGAGSAGCGIAEMIISQTQREGLSEEAARQKVFMVDRFGLLTDKMPNLLPFQTKLVQKRENLSDWDTDSDVLSLLDVVRNVKPDILIGVSGQTGLFTEEIIREMHKHCPRPIVMPLSNPTSRVEATPQDIIAWTEGNALVATGSPFNPVVWKDKIYPIAQCNNAFIFPGIGLGVIASGASRITDEMLMSASETLAQYSPLVLNGEGMVLPELKDIQKVSRAIAFAVGKMAQQQGVAVKTSAEALQQAIDDNFWQAEYRDYRRTSI
kcat/Km [11]: 2600 M⁻¹ s⁻¹
kcat/Km [12]: 6300 M⁻¹ s⁻¹
kcat/Km [13]: 369000 M⁻¹ s⁻¹
kcat/Km [14]: 2600 M⁻¹ s⁻¹
Km [15]: 1800 µM
kcat [15]: 4.6 s⁻¹
Km [16]: 1600 µM
kcat [16]: 10 s⁻¹
Km [17]: 280 µM
kcat [17]: 103 s⁻¹
Km [18]: 2900 µM
kcat [18]: 7.5 s⁻¹
